Source: PubChem BioAssay AID504358 (Southern Research Specialized Biocontainment Screening …, 2011)
Activity calls are given as the source filed them.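 The calls were made as follows: active = compounds blocking phage killing of the bacteria by at least 50% at some tested dose; inactive = the rest.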

Tests used:
[1] = inhibition of K1F phage lysis of E. coli UTI89, confirmation, bacterial capsule biogenesis inhibitors, C7 control, OD600 (AID 504358); settings: E. coli UTI89 K1F phage lysis inhibition, OD600; for SI: measured here: selectivity index CC50/IC50, stronger effect = higher value
Summary of the method: (§1)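 Assay system: E. coli UTI89 K1 cells with K1F phage. Times: 1.25 h compound, then 3 h phage, 37 °C. Signal: OD600 absorbance. Evaluation: phage lysis inferred from OD600 3 h after phage infection.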

[2] = tested on: E. coli UTI89 K1F phage lysis inhibition, OD600; test: as above; settings: for CC50: measured here: cytotoxicity
Summary of the method: as §1

For `C=CCOc1ccc(C2c3c(oc4ccccc4c3=O)C(=O)N2CCCN2CCOCC2)cc1` (stereo unspecified), the outcome [1] was “inactive” and the CC50 [2] was > 100 µM.
With `Cc1ccc(C2c3c(oc4cc(C)c(C)cc4c3=O)C(=O)N2CCCN2CCOCC2)cc1` (stereo unspecified) the outcome [1] was “inactive” and the CC50 [2] was 44.4 µM.
With `O=C(O)c1cc(-c2cccc(Cl)c2)nc2cc3ccccc3cc12` the outcome [1] was “inactive”.
In the case of `COc1ccc(OC)c(-c2cc(C(=O)O)c3cc4ccccc4cc3n2)c1`, the outcome [1] is reported as “inactive”.
For `CC1(C(=O)O)CCC(C(=O)Nc2ccc3ccccc3c2)C1(C)C` (stereo unspecified), the SI [1] was > 1.4, the IC50 [2] was 69.8 µM and the CC50 [2] was > 100 µM.
For `O=C(NCc1cc([N+](=O)[O-])ccc1O)c1cccnc1Sc1ccccc1Cl`, the SI [1] was > 3.8, the IC50 [2] was 26.1 µM and the CC50 [2] was > 100 µM.
Compound `CCOc1ccc(-c2cc(NC(=O)c3c(F)cccc3F)c(C(=O)O)s2)cc1` has an SI [1] of 10.8, an IC50 [2] of 6.2 µM and a CC50 [2] of 66.7 µM.
In the case of `O=C(O)c1cc(-c2c[nH]c3ccccc23)nc2cc3ccccc3cc12`, the outcome [1] is reported as “inactive”.
In the case of `CC1=NN2C(=N)/C(=C\c3ccc(SCc4ccco4)o3)C(=O)N=C2S1`, the SI [1] is reported as 4.4, the IC50 [2] is reported as 22.6 µM and the CC50 [2] is reported as > 100 µM.
`O=C(COc1ccc(Cl)cc1Cl)Nc1ccc(C(=O)Nc2ccccc2C(=O)O)cc1` gave a CC50 [2] of 45.3 µM.
For `O=C(Nc1ccncc1)c1ccc2ncsc2c1`, the SI [1] was > 33, the IC50 [2] was 3 µM and the CC50 [2] was > 100 µM.
For `Cc1cc(C)c2c(=O)c(-c3cc(C(=O)O)c4cc5ccccc5cc4n3)coc2c1`, the outcome [1] was “inactive”.
For `COc1ccc2nc(NC(=O)c3ccc(Br)s3)sc2c1`, the SI [1] was > 9.4, the IC50 [2] was 10.6 µM and the CC50 [2] was > 100 µM.
In the case of `O=C(NCc1cc([N+](=O)[O-])ccc1O)c1cccnc1Sc1ccccc1`, the CC50 [2] is reported as > 100 µM.
In the case of `O=C(ONc1ccc(N=NC(=O)c2ccccc2O)cc1)c1ccccc1`, the SI [1] is reported as 13.7, the IC50 [2] is reported as 3.3 µM and the CC50 [2] is reported as 45.1 µM.
